# From publication PMC9272583 (European Journal of Medicinal Chemistry, 2022)
# Where two headings read alike, the source gives them in different places.
# What was measured:
# SARS-CoV-2 M^pro [1] = target: T1, SARS-CoV-2 M^pro (Severe acute respiratory syndrome coronavirus 2, UniProt P0DTD1); test: SARS-CoV-2 Mpro fluorogenic; assay type: biochemical; details: for time dependent inhibition: 12.5 μM; for competitive binding (Cheng-Prusoff plots): increasing substrate concentration; for inhibition at 50 µM: 0.25 h, read-out: SARS-CoV-2 M^pro % (50 μM)
# [2] = Parallel artificial membrane permeability assay; assay type: in vitro ADME; details: PAMPA
# SARS-CoV-2 M^pro [3] = target: T1, SARS-CoV-2 M^pro; test: Compound stability against SARS-CoV-2 Mpro; details: 8 h of incubation in assay buffer, HPLC
# DENV-2 protease = target: T2, DENV-2 protease (Dengue virus type 2, UniProt P29990); test: Compound stability against DENV-2 protease; details: 8 h of incubation in DENV assay buffer, HPLC
# T2 sequence (P29990 1476-1653 limits assumed): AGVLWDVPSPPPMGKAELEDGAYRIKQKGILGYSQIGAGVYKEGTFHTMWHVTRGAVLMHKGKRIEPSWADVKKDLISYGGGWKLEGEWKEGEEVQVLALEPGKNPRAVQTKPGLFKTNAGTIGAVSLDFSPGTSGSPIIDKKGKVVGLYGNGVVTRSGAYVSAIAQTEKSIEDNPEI
# SARS-CoV-2 M^pro [4] = target: T1, SARS-CoV-2 M^pro; test: SARS-CoV-2 Mpro Michaelis-Menten kinetics; assay type: biochemical; details: Michaelis-Menten plot
# SARS-CoV-2 M^pro [5] = target: T1, SARS-CoV-2 M^pro; test: Dilution experiment; assay type: biochemical; details: preincubated 100 μM for 2 h, diluted to 3 μM
# DENV serotype 2 protease = DENV serotype 2 protease (Dengue virus type 2, UniProt P29990); test: DENV2 reporter gene assay; assay type: cell-based; details: for inhibition at 12.5 µM: HeLa, 24 h, read-out: DENV2proHeLa % (12.5 μM)
# Outline: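 Stable DENV2proHeLa cells (DMEM, 10% heat-inactivated FCS, antibiotics) were seeded at 2 x 10^4 per well, dosed at once and incubated 24 h at 37 °C. Cells were lysed 15 min at room temperature, then coelenterazine (2.75 μM in PBS) was injected and luciferase read for 5 s. Triplicates; % inhibition vs untreated control. EC50 from a 4-parameter fit after background subtraction (cell-free wells).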
# DENV2proHeLa cells = test: Cytotoxicity in DENV2proHeLa cells; assay type: cell-based
# Outline: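 HeLa cells stably carrying the DENV2 protease reporter, kept in DMEM with 10% heat-inactivated FCS, penicillin and streptomycin. Cells were seeded at 2 x 10^4 per well and given compound dilutions straight away. Plates ran in parallel with the reporter assay for 24 h at 37 °C. Viability was read by CellTiter-Blue, with each concentration in triplicate.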
# DENV serotype 2 = details: DENV-2 titer reduction; cited from earlier work
# SARS-CoV-2 M^pro [6] = target: T1, SARS-CoV-2 M^pro; test: SARS-CoV-2 Mpro mass adduct measurement; assay type: binding; details: ESI-TOF, 100 μM compound
# Outline: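 Test compound (100 μM) was incubated with active recombinant Mpro (3 μM; bacterially expressed, Ni-NTA then size-exclusion purified) in 50 mM Tris-HCl pH 7.4, 100 mM NaCl, 20% v/v ethylene glycol, 0.0016% Brij 58. Analysis was by LC-ESI-TOF MS on a C18 column: water/acetonitrile with 0.1% formic acid, 10→95% B over 4 min, 0.3 mL/min. Negative mode, Na-formate external calibration.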
# [7] = read-out: DENV2proHeLa EC50, reporter gene assay in HeLa cells
# Chain of DENV serotype 2 protease (P29990 1346-1475): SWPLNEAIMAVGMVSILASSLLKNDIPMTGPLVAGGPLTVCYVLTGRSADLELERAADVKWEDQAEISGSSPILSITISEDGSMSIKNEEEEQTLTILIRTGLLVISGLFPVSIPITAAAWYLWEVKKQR
# Chain of DENV serotype 2 protease (P29990 1476-2093): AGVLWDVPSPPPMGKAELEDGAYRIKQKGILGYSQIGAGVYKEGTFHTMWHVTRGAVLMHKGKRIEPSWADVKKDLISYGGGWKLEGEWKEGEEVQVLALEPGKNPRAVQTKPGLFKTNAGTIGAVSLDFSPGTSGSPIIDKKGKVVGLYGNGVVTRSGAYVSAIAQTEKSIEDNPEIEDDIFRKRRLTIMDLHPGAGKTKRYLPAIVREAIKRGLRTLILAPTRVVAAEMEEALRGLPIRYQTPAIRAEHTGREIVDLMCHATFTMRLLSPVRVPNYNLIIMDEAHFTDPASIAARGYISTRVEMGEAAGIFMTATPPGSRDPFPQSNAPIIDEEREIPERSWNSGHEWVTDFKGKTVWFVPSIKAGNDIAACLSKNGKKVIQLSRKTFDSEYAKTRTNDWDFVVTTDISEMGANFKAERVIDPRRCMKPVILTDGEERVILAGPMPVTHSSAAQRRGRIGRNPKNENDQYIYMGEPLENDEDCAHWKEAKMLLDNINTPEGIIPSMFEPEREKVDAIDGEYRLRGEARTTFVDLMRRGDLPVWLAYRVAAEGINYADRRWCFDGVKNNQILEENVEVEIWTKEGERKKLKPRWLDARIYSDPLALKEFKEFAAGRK
smiles,measurement,setting,value
"N=C(N)Nc1ccc2c(c1)B(O)OC2 [Compound 4, 1-(1-Hydroxy-1,3-dihydrobenzo[c][1,2]oxaborol-6-yl)guanidine]",Hill slope of dose-response curve,SARS-CoV-2 M^pro [1],1.15 ± 0.07
same,passive membrane permeability (in words),[2],no permeability
"N=C(N)Nc1ccc(C(=O)Nc2ccc3c(c2)B(O)OC3)cc1 [Compound 8, 4-guanidino-N-(1-hydroxy-1,3-dihydrobenzo[c][1,2]oxaborol-6-yl)benzamide]",stability against SARS-CoV-2 M^pro,SARS-CoV-2 M^pro [3],no cleavage
same,Hill slope of dose-response curve,SARS-CoV-2 M^pro [1],1.14 ± 0.07
same,time dependent inhibition,SARS-CoV-2 M^pro [1],no significant increase or decrease
same,competitive binding (Cheng-Prusoff plots),SARS-CoV-2 M^pro [1],do not show competitive binding
"O=S(=O)(Nc1ccc2c(c1)B(O)OC2)c1ccc(Cl)cc1 [Compound 11, 4-Chloro-N-(1-hydroxy-1,3-dihydrobenzo[c][1,2]oxaborol-6-yl)benzenesulfonamide]",passive membrane permeability (in words),[2],passive permeability
"O=C(Nc1ccc2c(c1)B(O)OC2)c1ccc(Oc2ccccc2)cc1 [Compound 15, N-(1-Hydroxy-1,3-dihydrobenzo[c][1,2]oxaborol-6-yl)-4-phenoxybenzamide]",stability against DENV-2 protease,DENV-2 protease,no decrease in the compound AUC
same,passive membrane permeability (in words),[2],passive permeability
"O=C(Nc1ccc2c(c1)B(O)OC2)c1ccccc1OCc1ccccc1 [Compound 17, 2-(Benzyloxy)-N-(1-hydroxy-1,3-dihydrobenzo[c][1,2]oxaborol-6-yl)benzamide]",passive membrane permeability (in words),[2],passive permeability
"O=C(Nc1ccc2c(c1)B(O)OC2)c1cccc(OCc2ccccc2)c1 [Compound 18, 3-(Benzyloxy)-N-(1-hydroxy-1,3-dihydrobenzo[c][1,2]oxaborol-6-yl)benzamide]",inhibition mode,SARS-CoV-2 M^pro [4],mixed inhibition mode
same,stability against SARS-CoV-2 M^pro,SARS-CoV-2 M^pro [3],no cleavage
same,stability against DENV-2 protease,DENV-2 protease,no decrease in the compound AUC
same,Hill slope of dose-response curve,SARS-CoV-2 M^pro [1],1.39 ± 0.16
same,time dependent inhibition,SARS-CoV-2 M^pro [1],no significant increase or decrease
same,competitive binding (Cheng-Prusoff plots),SARS-CoV-2 M^pro [1],do not show competitive binding
same,passive membrane permeability (in words),[2],passive permeability
same,reversibility of binding,SARS-CoV-2 M^pro [5],reversible
"O=C(Nc1ccc2c(c1)B(O)OC2)c1ccc(OCc2ccc(Cl)cc2)cc1 [Compound 20, 4-((4-Chlorobenzyl)oxy)-N-(1-hydroxy-1,3-dihydrobenzo[c][1,2]oxaborol-6-yl)benzamide]",stability against DENV-2 protease,DENV-2 protease,no decrease in the compound AUC
same,passive membrane permeability (in words),[2],passive permeability
"O=C(Nc1cccc(C(=O)Nc2ccc3c(c2)B(O)OC3)c1)c1ccccc1 [Compound 23, 3-Benzamido-N-(1-hydroxy-1,3-dihydrobenzo[c][1,2]oxaborol-6-yl)benzamide]",stability against SARS-CoV-2 M^pro,SARS-CoV-2 M^pro [3],no cleavage
"O=C(Nc1cccc(B(O)O)c1)c1cccc(OCc2ccccc2)c1 [Compound 26, (3-(3-(Benzyloxy)benzamido)phenyl)boronic acid]",passive membrane permeability (in words),[2],passive permeability
"O=C(Nc1ccc2c(c1)B(O)OC2)c1cccc(OCc2ccccc2)n1 [Compound 28, 6-(Benzyloxy)-N-(1-hydroxy-1,3-dihydrobenzo[c][1,2]oxaborol-6-yl)picolinamide]",inhibition at 12.5 µM,DENV serotype 2 protease,85.2 ± 4.1%
same,EC50,DENV serotype 2 protease; [7],2.5 ± 0.2 µM
same,inhibition at 50 µM,SARS-CoV-2 M^pro [1],55.5 ± 7%
"Cc1cccc(COc2cccc(C(=O)Nc3ccc4c(c3)B(O)OC4)c2)c1 [Compound 29, N-(1-Hydroxy-1,3-dihydrobenzo[c][1,2]oxaborol-6-yl)-3-((3-methylbenzyl)oxy)benzamide]",EC50,DENV serotype 2 protease,1.1 ± 0.1 µM
same,inhibition at 12.5 µM,DENV serotype 2 protease,90 ± 0.9%
same,inhibition at 50 µM,SARS-CoV-2 M^pro [1],45.7 ± 6.3%
"COc1cccc(COc2cccc(C(=O)Nc3ccc4c(c3)B(O)OC4)c2)c1 [Compound 30, N-(1-Hydroxy-1,3-dihydrobenzo[c][1,2]oxaborol-6-yl)-3-((3-methoxybenzyl)oxy)benzamide]",EC50,DENV serotype 2 protease,2.9 ± 0.3 µM
same,inhibition at 12.5 µM,DENV serotype 2 protease,80.4 ± 2%
same,inhibition at 50 µM,SARS-CoV-2 M^pro [1],43.4 ± 9.1%
"N#Cc1ccc(COc2cccc(C(=O)Nc3ccc4c(c3)B(O)OC4)c2)cc1 [Compound 31, 3-((4-Cyanobenzyl)oxy)-N-(1-hydroxy-1,3-dihydrobenzo[c][1,2]oxaborol-6-yl)benzamide]",EC50,DENV serotype 2 protease,4.1 ± 0.2 µM
same,inhibition at 12.5 µM,DENV serotype 2 protease,82.2 ± 3.7%
same,inhibition at 50 µM,SARS-CoV-2 M^pro [1],31.7 ± 3.6%
same,passive membrane permeability (in words),[2],passive permeability
"O=C(Nc1ccc2c(c1)B(O)OC2)c1cccc(OCc2ccc(Cl)cc2)c1 [Compound 32, 3-((4-Chlorobenzyl)oxy)-N-(1-hydroxy-1,3-dihydrobenzo[c][1,2]oxaborol-6-yl)benzamide]",stability against DENV-2 protease,DENV-2 protease,no decrease in the compound AUC
same,EC50,DENV serotype 2 protease,2.4 ± 0.2 µM
same,inhibition at 12.5 µM,DENV serotype 2 protease,83.6 ± 1.7%
"O=C(Nc1ccc2c(c1)B(O)OC2)c1cccc(OCc2c(Cl)cccc2Cl)c1 [Compound 33, 3-((2,6-Dichlorobenzyl)oxy)-N-(1-hydroxy-1,3-dihydrobenzo[c][1,2]oxaborol-6-yl)benzamide]",inhibition at 12.5 µM,DENV serotype 2 protease,85.6 ± 4.3%
same,EC50,DENV serotype 2 protease; [7],0.54 ± 0.05 µM
same,passive membrane permeability (in words),[2],passive permeability
"O=C(Nc1ccc2c(c1)B(O)OC2)c1cccc(OCC2CCCCC2)c1 [Compound 34, 3-(Cyclohexylmethoxy)-N-(1-hydroxy-1,3-dihydrobenzo[c][1,2]oxaborol-6-yl)benzamide]",EC50,DENV serotype 2 protease,3.4 ± 0.5 µM
"CCCCCC(=O)NC(C(=O)NCc1ccc(NC(=N)N)cc1)c1ccc(OCc2ccccc2)cc1 (centres unmarked) [NK-189, reference compound]",CC50,DENV2proHeLa cells,> 50 µM
same,DENV2proHeLa % (12.5 μM),"DENV serotype 2 protease; inhibitor 12.5 μM, reporter gene assay in HeLa cells",79.3 ± 9.7%
same,EC50,DENV serotype 2 protease; [7],0.6 ± 0.1 µM
same,antiviral activity of the reference substance,DENV serotype 2,0.89 µM
CC(C)(C)NC(=O)N[C@H](C(=O)N1C[C@H]2[C@@H]([C@H]1C(=O)NC(CC1CCC1)C(=O)C(N)=O)C2(C)C)C(C)(C)C (some centres unmarked) [boceprevir],mass adducts with SARS-CoV-2 M^pro,SARS-CoV-2 M^pro [6],adducts were found
